The series is described as follows: SAD study tolerability/safety. In kind it is in vivo, human. Summed up:
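Healthy men aged 18–55 years, single oral doses of 10–2,000 mg, 6 active and 2 placebo per cohort, staggered dosing. Fasted dosing, plus a fed period in the 300 mg cohort after at least 7 days washout. Subjects were confined until 48 h post-dose, with follow-up at 29–34 days. AEs, vital signs, ECG, examination and laboratory tests were summarised descriptively.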

[1] abbreviates: SAD, all doses, fasted conditions, 36 subjects.

These results are taken from article PMC7993281 (Clinical and Translational Science, 2020).

SMILES strings stand for the structures.

As to `CCCCCN1C[C@H](O)[C@@H](O)[C@H](O)[C@@H]1CO` [sinbaglustat, (2S,3R,4R,5S)‐2‐(hydroxymethyl)‐1‐pentylpiperidine‐3,4,5‐triol], where the note is “SAD”, the “AEs in the 30, 300, and 2,000 mg cohort” value is on record as “No AE was reported”. Besides, for the setting “SAD 10 mg (n = 6)”, the “Dizziness (subjects)” value turned out to be 1, the “Number of subjects with at least 1 AE” value worked out at 1 and the “Total number of AEs” value stood at 1. Also, where the note is “SAD 100 mg (n = 6)”, the “Number of subjects with at least 1 AE” value was 3, the “Rash (subjects)” value amounted to 1 and the “Total number of AEs” value is 3. Under “SAD 300 mg fed”, the “AEs under fed conditions” value is “no AE was reported”. Further, under “SAD 1,000 mg (n = 6)”, the “Headache (subjects)” value is 2, the “Nausea (subjects)” value was 1, the “Number of subjects with at least 1 AE” value is listed as 3 and the “Palpitations (subjects)” value amounted to 1. For the same compound, where the note is “SAD 1,000 mg (n = 6)”, the “Viral upper respiratory tract (subjects)” value came out at 1 and the “Vomiting (subjects)” value worked out at 1. Also, the “subjects reporting AEs (of 36 treated)” value (SAD, all doses, fasted conditions) stood at 7. In addition, under setting [1], the “subjects reporting AEs” value was found to be 19% and the “total AEs reported” value was 13. The “serious AEs, severe AEs, AEs leading to discontinuation” value (whole study (SAD and MAD), up to end‐of‐study) is recorded as “No serious AEs, severe AEs, or AEs leading to study or treatment discontinuation occurred”.
